In ChEMBL document CHEMBL3227917, “Structure-activity relationships of dimeric Catharanthus alkaloids. 2. Experimental antitumor activities of N-substituted deacetylvinblastine amide (vindesine) sulfates” (J Med Chem, 1979):

What was measured:
P388/VCR [1] = test: Antitumor activity against mouse P388/VCR cells allografted in CD2F1 mouse assessed as increase in host lifespan at 1.08 mg/kg, ip administered on days 1, 5 and 9; assay type: functional; conditions: route intraperitoneal
Procedure, shortened: (§1)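 Groups of eight male CD2F1 mice bearing P388 leukemia, run at NCI. Sulfate salts given ip on days 1, 5 and 9. Read-out is percent increase in lifespan.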

CHO [2] = test: Mitotic arrest in CHO cells assessed as increase in cell accumulation at 0.2 ug/ml; assay type: functional, Cricetulus griseus
Procedure, shortened: (§2)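 Chinese hamster ovary cells in tissue culture, scored for mitotic arrest as increase in cells in mitotic arrest over control: +++, 40–50%; ++, 15–40%; +, 10–15%; ±, 7–10%; –, 3–7%. Cytotoxicity noted separately.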

[3] = Antitumor activity against mouse P1534 cells allografted in DBA2 mouse assessed as tumor growth inhibition at 0.25 mg/kg, ip administered daily for 8 to 10 days; assay type: functional; conditions: route intraperitoneal, read-out: TGI
Procedure, shortened: (§3)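 P1534(J) leukemia implanted sc in DBA2 mice; sulfate salts dosed ip daily for 8–10 days. Growth inhibition scored –, 0–25%; +, 26–50%; ++, 51–75%; +++, 76–100%; T, lethal to ≥5 of 10 animals per group. Average of one or more tests.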

P388/VCR [4] = test: Antitumor activity against mouse P388/VCR cells allografted in CD2F1 mouse assessed as increase in host lifespan at 0.648 mg/kg, ip administered on days 1, 5 and 9; assay type: functional; conditions: route intraperitoneal; procedure, shortened: as §1
P388/S [5] = test: Antitumor activity against mouse P388/S cells allografted in CD2F1 mouse assessed as increase in host lifespan at 1.08 mg/kg, ip administered on days 1, 5 and 9; assay type: functional; conditions: route intraperitoneal; procedure, shortened: as §1
Mus musculus [6] = test: Toxicity in CD2F1 mouse allografted with mouse P388/VCR cells at 3.00 mg/kg, ip administered on days 1, 5 and 9; assay type: organism-based; parameters: dose 3 mg/kg, route intraperitoneal; conditions: in vivo
P388/S [7] = test: Antitumor activity against mouse P388/S cells allografted in CD2F1 mouse assessed as increase in host lifespan at 0.648 mg/kg, ip administered on days 1, 5 and 9; assay type: functional; conditions: route intraperitoneal; procedure, shortened: as §1
P388/VCR [8] = test: Antitumor activity against mouse P388/VCR cells allografted in CD2F1 mouse assessed as increase in host lifespan at 1.80 mg/kg, ip administered on days 1, 5 and 9; assay type: functional; conditions: dose 1.8 mg/kg; route intraperitoneal
Procedure, shortened: (§4)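 Groups of eight male CD2F1 mice, tested at the NCI. Compounds were given as sulfate salts, dosed in mg/kg ip on days 1, 5 and 9. Activity was read as percent increase in lifespan against the leukemia line.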

[9] = Antitumor activity against mouse P1534 cells allografted in DBA2 mouse assessed as tumor growth inhibition at 0.30 mg/kg, ip administered daily for 8 to 10 days; assay type: functional; conditions: route intraperitoneal, read-out: TGI; procedure, shortened: as §3
[10] = Antitumor activity against mouse P1534 cells allografted in DBA2 mouse assessed as tumor growth inhibition at 0.40 mg/kg, ip administered daily for 8 to 10 days; assay type: functional; conditions: route intraperitoneal, read-out: TGI; procedure, shortened: as §3
P388/VCR [11] = test: Antitumor activity against mouse P388/VCR cells allografted in B6D2F1 mouse assessed as increase in host lifespan at 0.60 mg/kg, ip administered on days 1, 5 and 9; assay type: functional; conditions: dose 0.6 mg/kg; route intraperitoneal
Procedure, shortened: (§5)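 P388/VCR leukemia in groups of 10 B6D2F1 mice, run at Lilly using the cell strain received from NCI. Sulfate salts given ip on days 1, 5 and 9. Read-out is percent increase in lifespan.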

CHO [12] = test: Mitotic arrest in CHO cells assessed as increase in cell accumulation at 0.002 ug/ml; assay type: functional, Cricetulus griseus; procedure, shortened: as §2
P388/S [13] = test: Antitumor activity against mouse P388/S cells allografted in CD2F1 mouse assessed as increase in host lifespan at 1.80 mg/kg, ip administered on days 1, 5 and 9; assay type: functional; conditions: dose 1.8 mg/kg; route intraperitoneal; procedure, shortened: as §4
[14] = Toxicity in iv dosed mouse assessed as lethality; assay type: organism-based; conditions: in vivo
[15] = Antitumor activity against mouse P1534 cells allografted in DBA2 mouse assessed as tumor growth inhibition at 0.20 mg/kg, ip administered daily for 8 to 10 days; assay type: functional; conditions: route intraperitoneal, read-out: TGI; procedure, shortened: as §3
P388/VCR [16] = test: Antitumor activity against mouse P388/VCR cells allografted in B6D2F1 mouse assessed as increase in host lifespan at 1.20 mg/kg, ip administered on days 1, 5 and 9; assay type: functional; conditions: dose 1.2 mg/kg; route intraperitoneal; procedure, shortened: as §5
P388/VCR [17] = test: Antitumor activity against mouse P388/VCR cells allografted in B6D2F1 mouse assessed as increase in host lifespan at 0.90 mg/kg, ip administered on days 1, 5 and 9; assay type: functional; conditions: dose 0.9 mg/kg; route intraperitoneal; procedure, shortened: as §5
Mus musculus [18] = test: Toxicity in CD2F1 mouse allografted with mouse P388/S cells at 3.00 mg/kg, ip administered on days 1, 5 and 9; assay type: organism-based; parameters: dose 3 mg/kg, route intraperitoneal; conditions: in vivo
CHO [19] = test: Mitotic arrest in CHO cells assessed as increase in cell accumulation at 0.02 ug/ml; assay type: functional, Cricetulus griseus; procedure, shortened: as §2
[20] = Antitumor activity against mouse Gardner lymphosarcoma allografted in C3H mouse assessed as tumor growth inhibition at 0.10 mg/kg, ip administered daily for 8 to 10 days; assay type: functional; conditions: route intraperitoneal, read-out: TGI
Procedure, shortened: (§6)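 Gardner lymphosarcoma in C3H mice; sulfate salts unless noted, given ip daily for 8–10 days, treatment starting 8 days after tumor implantation. Tumor growth inhibition scored as –, 0–25%; +, 26–50%; ++, 51–75%; +++, 76–100%; T, lethal to ≥5 of 10 animals per group. Average of one or more tests.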

Mus musculus [21] = test: Toxicity in C57BL/6 mouse allografted with mouse B16 cells assessed as animal death at 1.20 mg/kg, ip administered on days 1,5 and 9; assay type: organism-based; parameters: dose 1.2 mg/kg, route intraperitoneal; conditions: in vivo, 1.2 mg/kg
Procedure, shortened: (§7)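 B16 melanoma cells (10⁶ inoculum) implanted ip in C57BL/6 mice; groups of 10. Sulfate salts unless noted, given ip on days 1, 5 and 9. Single test. Survival prolongation is expressed as percent versus controls, with survivors counted on day 60. Toxic means deaths of ≥5 of 10 animals before the first control death.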

Mus musculus [22] = test: Toxicity in C57BL/6 mouse allografted with mouse B16 cells assessed as animal death at 0.60 mg/kg, ip administered on days 1,5 and 9; assay type: organism-based; parameters: dose 0.6 mg/kg, route intraperitoneal; conditions: in vivo, 0.6 mg/kg; procedure, shortened: as §7
Mus musculus [23] = test: Toxicity in C57BL/6 mouse allografted with mouse B16 cells assessed as animal death at 0.90 mg/kg, ip administered on days 1,5 and 9; assay type: organism-based; parameters: dose 0.9 mg/kg, route intraperitoneal; conditions: in vivo, 0.9 mg/kg; procedure, shortened: as §7
[24] = Antitumor activity against mouse Gardner lymphosarcoma allografted in C3H mouse assessed as tumor growth inhibition at 0.20 mg/kg, ip administered daily for 8 to 10 days; assay type: functional; conditions: route intraperitoneal, read-out: TGI; procedure, shortened: as §6
[25] = Antitumor activity against mouse Gardner lymphosarcoma allografted in C3H mouse assessed as tumor growth inhibition at 0.5 mg/kg, ip administered daily for 8 to 10 days; assay type: functional; conditions: route intraperitoneal, read-out: TGI; procedure, shortened: as §6
[26] = Antitumor activity against mouse Gardner lymphosarcoma allografted in C3H mouse assessed as tumor growth inhibition at 0.25 mg/kg, ip administered daily for 8 to 10 days; assay type: functional; conditions: route intraperitoneal, read-out: TGI; procedure, shortened: as §6
[27] = Antitumor activity against mouse Gardner lymphosarcoma allografted in C3H mouse assessed as tumor growth inhibition at 0.40 mg/kg, ip administered daily for 8 to 10 days; assay type: functional; conditions: route intraperitoneal, read-out: TGI; procedure, shortened: as §6
[28] = Antitumor activity against mouse Gardner lymphosarcoma allografted in C3H mouse assessed as tumor growth inhibition at 0.125 mg/kg, ip administered daily for 8 to 10 days; assay type: functional; conditions: route intraperitoneal, read-out: TGI; procedure, shortened: as §6

CC[C@]1(O)C[C@@H]2CN(CCc3c([nH]c4ccccc34)[C@@](C(=O)OC)(c3cc4c(cc3OC)N(C)[C@H]3[C@@](O)(C(=O)OC)[C@H](OC(C)=O)[C@]5(CC)C=CCN6CC[C@]43[C@@H]65)C2)C1.O=S(=O)(O)O [VINBLASTINE SULFATE]
Activity (P388/VCR [1]): 12%
Activity (CHO [2]): 40%
inhibition in vivo at 0.25 mg/kg [3]: 0%
Activity (P388/VCR [4]): 17%
Activity (P388/S [5]): 96%
Activity (Mus musculus [6]): Toxic
Activity (P388/S [7]): 75%
Activity (P388/VCR [8]): 17%
inhibition in vivo at 0.3 mg/kg [9]: 0%
inhibition in vivo at 0.4 mg/kg [10]: 51%
Activity (P388/VCR [11]): 9%
Activity (CHO [12]): 3%
Activity (P388/S [13]): 92%
LD50 [14]: 10 mg/kg
inhibition in vivo at 0.2 mg/kg [15]: 0%
Activity (P388/VCR [16]): 10%
Activity (P388/VCR [17]): 9%
Activity (Mus musculus [18]): Toxic
Activity (CHO [19]): 15%

CC[C@]1(O)C[C@H]2CN(CCc3c([nH]c4ccccc34)[C@@](C(=O)OC)(c3cc4c(cc3OC)N(C)[C@H]3[C@@](O)(C(=O)NCCOC)[C@H](O)[C@]5(CC)C=CCN6CC[C@]43[C@@H]65)C2)C1.O=S(=O)(O)O
inhibition in vivo at 0.1 mg/kg [20]: 0%
Activity (Mus musculus [21]): Toxic
Activity (Mus musculus [22]): Toxic
Activity (Mus musculus [23]): Toxic
inhibition in vivo at 0.2 mg/kg [24]: 0%

CC[C@]1(O)C[C@H]2CN(CCc3c([nH]c4ccccc34)[C@@](C(=O)OC)(c3cc4c(cc3OC)N(C)[C@H]3[C@@](O)(C(=O)NCCNC(C)=O)[C@H](O)[C@]5(CC)C=CCN6CC[C@]43[C@@H]65)C2)C1
inhibition in vivo at 0.5 mg/kg [25]: 76%
inhibition in vivo at 0.25 mg/kg [26]: 76%
inhibition in vivo at 0.1 mg/kg [20]: 76%
inhibition in vivo at 0.4 mg/kg [27]: 76%
inhibition in vivo at 0.125 mg/kg [28]: 51%
inhibition in vivo at 0.2 mg/kg [24]: 76%
